Experiments:
OCT4 = test: NCCIT-OCT4 response element-driven luciferase reporter assay; format: cell-based, human; conditions: for induction of OCT4 expression in NCCIT-OCT4 reporter cell line: histone demethylase inhibitors incubated for 48 h
LSD1 = LSD1 (Homo sapiens, UniProt O60341); test: LSD1 activity/inhibition assay; format: biochemical
KDM4 = KDM4 demethylase activity/inhibition assay; format: biochemical
NANOG = test: NCCIT-NANOG response element-driven luciferase reporter assay; format: cell-based, human
KDM5D = test: Demethylase assay on KDM5D immunoprecipitated from cells; format: biochemical
human fibroblasts = test: qRT-PCR of reprogramming-associated genes in human fibroblasts; format: cell-based
[1] = test system: human primary fibroblasts; test: OSKM episomal reprogramming, TRA-1-60+ colonies counting; format: cell-based
Method in brief: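 Human primary fibroblasts, including OSKM-resistant lines and fibroblasts carrying an LTR7-EGFP promoter reporter, transfected with episomal OSKM with or without test compound; OSKM-only fibroblasts serve as comparison. ESC-like colonies stained for TRA-1-60, and reprogramming efficiency taken as the count of TRA-1-60-positive colonies.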

KDM5 = KDM5 demethylase activity/inhibition assay; format: biochemical
KDM5C = KDM5C (Homo sapiens, UniProt P41229); test: Demethylase assay on KDM5C immunoprecipitated from cells; format: biochemical
hPSCs = test: Viability and maintenance of hPSCs after single cell expansion; format: cell-based, human; conditions: 10 μM
methylated H3K4 = test: In vitro H3K4 methylation assay; format: biochemical; conditions: micromolar concentrations

KDM5C, sequence (P41229 whole entry): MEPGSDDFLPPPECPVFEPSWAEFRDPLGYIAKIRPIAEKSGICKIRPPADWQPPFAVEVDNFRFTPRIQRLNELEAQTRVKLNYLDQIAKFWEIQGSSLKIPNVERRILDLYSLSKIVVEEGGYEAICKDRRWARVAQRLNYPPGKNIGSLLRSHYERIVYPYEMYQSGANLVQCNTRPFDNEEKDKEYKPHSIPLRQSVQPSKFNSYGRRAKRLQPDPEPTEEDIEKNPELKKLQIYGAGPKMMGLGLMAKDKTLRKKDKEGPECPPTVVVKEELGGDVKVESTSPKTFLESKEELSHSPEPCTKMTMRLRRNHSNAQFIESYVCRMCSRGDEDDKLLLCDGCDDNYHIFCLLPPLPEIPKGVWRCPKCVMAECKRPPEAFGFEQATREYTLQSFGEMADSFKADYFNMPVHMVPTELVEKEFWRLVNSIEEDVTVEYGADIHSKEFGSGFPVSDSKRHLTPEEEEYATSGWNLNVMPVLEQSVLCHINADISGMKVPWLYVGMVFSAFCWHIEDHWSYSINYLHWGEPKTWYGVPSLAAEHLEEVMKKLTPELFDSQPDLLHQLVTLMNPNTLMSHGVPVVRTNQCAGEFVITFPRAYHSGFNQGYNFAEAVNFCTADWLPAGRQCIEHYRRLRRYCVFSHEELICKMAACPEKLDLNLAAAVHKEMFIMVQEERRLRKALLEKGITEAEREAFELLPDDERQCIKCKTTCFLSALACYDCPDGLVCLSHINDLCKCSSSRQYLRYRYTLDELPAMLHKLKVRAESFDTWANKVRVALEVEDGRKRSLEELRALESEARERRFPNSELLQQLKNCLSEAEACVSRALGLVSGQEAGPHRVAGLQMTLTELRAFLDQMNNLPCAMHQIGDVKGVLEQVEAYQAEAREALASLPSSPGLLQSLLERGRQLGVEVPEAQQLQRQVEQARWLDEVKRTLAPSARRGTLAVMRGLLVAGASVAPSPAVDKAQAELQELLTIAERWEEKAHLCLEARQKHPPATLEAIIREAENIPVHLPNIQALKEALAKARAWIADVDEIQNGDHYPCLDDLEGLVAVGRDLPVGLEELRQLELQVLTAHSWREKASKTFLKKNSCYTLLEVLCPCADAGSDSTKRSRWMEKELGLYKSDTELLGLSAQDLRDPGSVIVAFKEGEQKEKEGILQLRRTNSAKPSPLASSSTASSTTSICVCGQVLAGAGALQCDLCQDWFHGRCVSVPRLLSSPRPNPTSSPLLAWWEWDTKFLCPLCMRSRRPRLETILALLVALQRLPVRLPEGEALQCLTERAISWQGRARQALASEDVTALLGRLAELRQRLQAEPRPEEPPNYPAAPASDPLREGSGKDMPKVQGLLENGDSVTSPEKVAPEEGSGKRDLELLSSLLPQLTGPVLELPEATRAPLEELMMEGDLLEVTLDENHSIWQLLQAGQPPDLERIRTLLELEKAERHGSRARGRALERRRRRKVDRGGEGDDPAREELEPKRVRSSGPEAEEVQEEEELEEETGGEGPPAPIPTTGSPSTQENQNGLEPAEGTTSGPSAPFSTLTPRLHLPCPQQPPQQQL

CC(C)c1c(-c2ccccc2)[nH]c2c(C#N)cnn2c1=O [CPI-455]
induction of OCT4 expression in NCCIT-OCT4 reporter cell line (OCT4): 3 fold

Clc1ccc(N/N=C(\c2ccccc2)c2ccccn2)nc1 [JIB-04]
induction of OCT4 expression in NCCIT-OCT4 reporter cell line (OCT4): 5 fold

Cc1ccc(-c2cn3cc(C)ccc3n2)cc1 [O4I3, 6-methyl-2-(p-tolyl)imidazo[1,2-a]pyridine]
inhibition of LSD1 activity (LSD1): could not be detected
inhibitory effect on LSD1 (LSD1; even at a concentration of 100 μM): hardly detected
IC50 (KDM4; read-out: KDM4 IC50, whole-cell nuclear extraction): 249 nM
induction of NANOG (NANOG; NCCIT-NANOG reporter cells, low nanomolar doses, compared with untreated cells): ~10 fold
induction of OCT4 (OCT4; NCCIT-OCT4 reporter cells, low nanomolar doses, compared with untreated cells): ~10 fold
fold less potent IC50 on KDM5D than on KDM5A (KDM5D): 20 fold
increase of CDH1 mRNA (human fibroblasts; human fibroblasts): about 100 fold
induction of NANOG mRNA (human fibroblasts; human fibroblasts): approximately 10 fold
increase of SOX2 mRNA (human fibroblasts; human fibroblasts, 50 nM): about 100 fold
induction of OCT4 mRNA (human fibroblasts; human fibroblasts, 50 nM): approximately 10 fold
CDH1 mRNA level versus hPSCs (human fibroblasts; treated human fibroblasts): approximately 10%
NANOG mRNA level versus hPSCs (human fibroblasts; treated human fibroblasts): ~1%
OCT4 mRNA level versus hPSCs (human fibroblasts; treated human fibroblasts): ~0.1%
SOX2 mRNA level versus hPSCs (human fibroblasts; treated human fibroblasts): ~1%
increase of the number of TRA-1-60-positive colonies ([1]; 50 nM added to OSKM, HF1 and HF2, compared with OSKM-only-treated fibroblasts): 10–20 times
iPSC-like colonies in fibroblasts resistant to OSKM-mediated reprogramming ([1]; HFF-LTR7-EGFP and HF4, with OSKM): appeared
episome-based reprogramming efficiency ([1]; with compound, from ∼0.01% without): ~0.1%
IC50 (KDM5; read-out: KDM5 IC50, whole-cell nuclear extraction): 0.79 nM
fold less potent IC50 on KDM5C than on KDM5A (KDM5C): 40 fold

Cc1ccc(-c2nc3ccc(C)cn3c2CC(=O)N(C)C)cc1 [zolpidem, reference compound]
inhibition of LSD1 activity (LSD1): could not be detected
inhibition of KDM4 (KDM4; micromolar concentrations): inhibited
induction in NCCIT-NANOG reporter cells (NANOG; 10 μM, 48 h): ~2 fold
induction in NCCIT-OCT4 reporter cells (OCT4; 10 μM, 48 h): ~2 fold
maintenance of iPSCs (hPSCs): promoted the maintenance
protection of H3K4 methylation (methylated H3K4): protected
iPSC-like colonies in fibroblasts resistant to OSKM-mediated reprogramming ([1]; 10 μM, with OSKM): appeared
inhibition of KDM5 (KDM5; micromolar concentrations): inhibited
